MT1-MMP act inh: blockers of MT1-MMP proenzyme processing, primary screen, HT1080 RFP-PRO-GFP cells, GFP/RFP fluorescence. GFP/RFP ratio fluorescence, overnight; percent of plate control window, DMSO zero. GFP/RFP ratio change, % at 20 µM. 360,000 compounds, 0.061% hits. AID 651647, 2012;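 active = GFP/RFP ratio change of at least 30% with cell ATP level not reduced by more than half and red fluorescence within 50% of control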
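Assay system: HT1080 RFP-PRO-GFP cells | Dosing: 20 µM single dose, 1% DMSO | Incubation: Cells overnight before dosing, compound overnight, 37 °C, 5% CO2 | Evaluation: GFP/RFP fluorescence ratio | Control set: DMSO-only wells and HT1080 RFP-L50D-GFP cell wells as references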
SKN-1 block: suppressors of acrylamide-induced Pgst-4::GFP reporter in worms, primary screen, SKN-1 inhibitor project, whole organism, uHTS, GFP/RFP fluorescence ratio, strain VP596. inhibition, % at 21.8 µM. AID 624304, 2012. 360,000 compounds, 0.49% hits. C. elegans VP596 Pgst-4::GFP/RFP ratio, 24 h;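 active = interference check ratio from 0.5 to 1.5 plus GFP to RFP signal ratio inhibition reaching or exceeding a fixed threshold, cut at about 30% in these data, passing the limit was not always enough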
pCIP destab: p/CIP-EGFP fusion destabilizers, primary screen, fluorescence, F442A cells; 16 h; 290,000 compounds, 0.01% hits; decrease of EGFP signal, % at 10 µM; Q05BA5;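 active = EGFP signal decrease of at least 30% at 10 µM or well 3 SD below plate mean, unless failing retest; inactive = the rest, including hits failing retest or dose response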
bovine MsrA act: bovine MsrA enzyme activators, primary screen, biochemical, absorbance, HTS; Methionine sulfoxide reductase A (Bos taurus); purified bovine MsrA, absorbance read-out; activation, % at 10.6 µM; 360,000 compounds, 0.3% hits; AID 602163, 2012; in the data active = activation above about 7.5%;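 note: 0% = vehicle and 100% = reference activator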
MsrA inhibitor: bovine MsrA enzyme inhibitors, primary screen, biochemical, absorbance, HTS. 360,000 compounds, 0.75% hits. inhibition, % at 15.5 µM. AID 651718, 2012. Methionine sulfoxide reductase A (Bos taurus). purified bovine MsrA, absorbance read-out; in the data active = inhibition above about 4.5%;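 note: 0% = vehicle wells with enzyme and 100% = reference inhibitor wells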
* marks the source's active call; other numbers are inactive results. In the library only some 1.6% were active in any assay of this set; here they are far more common.

Screening COC(=O)C1=C(C)N(Cc2cccc(C(F)(F)F)c2)C(=NCc2ccc(OC)cc2)NC1c1ccccc1 (stereo not drawn) returned MsrA inhibitor -2.
COC(=O)c1cc2c(c3c4cc(OC)ccc4n(S(=O)(=O)c4cccc(C)c4)c13)C(=O)N(Cc1ccc(C(F)(F)F)cc1)C2 was read as MsrA inhibitor 1.
O=C(NC1CCCC1)[C@@H]1CCCN1C(=O)[C@@H](NC(=O)N1CCOCC1)C1CCCCC1 was read as MsrA inhibitor 1.
For COc1ccc(C2=NN(C(=O)c3cccs3)C(c3ccccc3O)C2)cc1 (stereo not drawn) the results were MT1-MMP act inh -5, SKN-1 block -3, pCIP destab 2, bovine MsrA act -4 and MsrA inhibitor 2.
Screening CC1Cc2ccccc2N1C(=O)C1CCN(S(=O)(=O)Cc2ccccc2)CC1 (stereo not drawn) returned MT1-MMP act inh 3, SKN-1 block 32*, pCIP destab -1, bovine MsrA act -2 and MsrA inhibitor 1.
`Cc1nc(-c2cccc(NC(=O)c3ccco3)c2)cs1` gave MT1-MMP act inh -4, SKN-1 block 36*, pCIP destab -9, bovine MsrA act -3 and MsrA inhibitor 2.
Screening CCCCCCCCN1C(=O)[C@@H](CC(=O)NCCCOC)C[C@@]2(C(=O)OC)C1=C[C@H](C(C)(C)C)O[C@@H]2C returned MsrA inhibitor -1.
OC(CNC1CCCC1)COc1ccc(-c2ccccc2)cc1 (stereo not drawn) was read as MT1-MMP act inh -3, SKN-1 block 43*, pCIP destab -5, bovine MsrA act -10 and MsrA inhibitor 0.
`O=[N+]([O-])c1ccc(OC2OCC(O)C(O)C2O)cc1` (stereo not drawn) gave MsrA inhibitor 2.
Screening COc1ccc(C(=O)c2oc3ccc(OC)cc3c2N)cc1 returned MT1-MMP act inh -6, SKN-1 block 44*, pCIP destab 10, bovine MsrA act -3 and MsrA inhibitor 2.
CN1C(=O)N(c2ccccc2)C(Nc2nncs2)C1(C)C (stereo not drawn) was read as MT1-MMP act inh 1, SKN-1 block 38*, pCIP destab -2, bovine MsrA act -3 and MsrA inhibitor -1.
Screening COc1cc(/C=C2\SC(=O)N(c3ccc(Cl)cc3)C2=O)cc([N+](=O)[O-])c1O returned MT1-MMP act inh 21, SKN-1 block 11, pCIP destab -9, bovine MsrA act -5 and MsrA inhibitor 7.1*.
`Clc1ccccc1-c1ccc(CN2CCN(c3ccccc3)CC2)o1` gave MT1-MMP act inh -2, SKN-1 block 38*, pCIP destab -5, bovine MsrA act -1 and MsrA inhibitor 0.
For c1ccc(Cc2cnc(N3CCN(Cc4cccc(-c5ccsc5)n4)CC3)nc2)cc1 the results were MsrA inhibitor -1.
Clc1ccc(OCCCc2nc(-c3cccnc3)no2)c(Cl)c1 was read as MT1-MMP act inh -3, SKN-1 block 27, pCIP destab -16, bovine MsrA act -4 and MsrA inhibitor 3.
Screening COC(=O)c1cc2c(c3c4cc(OC)ccc4n(S(=O)(=O)c4cccc(C)c4)c13)C(=O)N(C)C2 returned MsrA inhibitor 0.
For COc1ccc(S(=O)(=O)n2ccc(-c3ccc(OCCN(C)c4ccccn4)cc3)n2)cc1 the results were MT1-MMP act inh 0, SKN-1 block 45*, pCIP destab -15, bovine MsrA act -3 and MsrA inhibitor 1.
For CCCCc1c(-c2ccccc2OC)ncn1Cc1ccc(C)cc1 the results were MsrA inhibitor 0.
Screening CC(C)CC(C(=O)NCc1ccccn1)N1C(=O)c2ccccc2C1=O (stereo not drawn) returned MT1-MMP act inh -2, SKN-1 block 42*, pCIP destab 1, bovine MsrA act -3 and MsrA inhibitor -1.
Screening COc1ccc(C(=O)Nc2cccc(OC(=O)c3ccc(C)c(C)c3)c2)cc1 returned MT1-MMP act inh 0, SKN-1 block 42*, pCIP destab -1, bovine MsrA act 1 and MsrA inhibitor 1.

Source: PubChem (several laboratories)
